Test [1] deals with T1, Steroid 17-alpha-hydroxylase/17,20 lyase (Rattus norvegicus, UniProt P11715).
T1 sequence (P11715 whole entry): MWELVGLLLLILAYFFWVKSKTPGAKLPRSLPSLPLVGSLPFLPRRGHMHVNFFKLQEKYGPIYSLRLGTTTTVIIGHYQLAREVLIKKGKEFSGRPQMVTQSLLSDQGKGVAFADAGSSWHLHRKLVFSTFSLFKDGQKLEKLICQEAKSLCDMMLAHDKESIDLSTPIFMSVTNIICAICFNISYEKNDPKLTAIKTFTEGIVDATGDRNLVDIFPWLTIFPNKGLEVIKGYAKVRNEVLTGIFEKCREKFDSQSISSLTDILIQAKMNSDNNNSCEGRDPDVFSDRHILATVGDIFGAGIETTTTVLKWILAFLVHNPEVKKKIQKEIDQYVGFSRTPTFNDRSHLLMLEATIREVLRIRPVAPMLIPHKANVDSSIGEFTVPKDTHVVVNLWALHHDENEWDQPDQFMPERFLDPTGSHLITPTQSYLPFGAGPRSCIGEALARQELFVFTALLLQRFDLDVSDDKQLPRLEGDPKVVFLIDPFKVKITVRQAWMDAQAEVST
Nature of the test: Inhibition of rat microsomal 17,20-lyase component of P450-17alpha. The procedure, abridged:
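Rat testicular microsomes (final 0.23 mg/mL protein) incubated at 37 °C for 30 min in 50 mM sodium phosphate pH 7.4 with NADPH generating system and radiolabelled 17α-hydroxyprogesterone (1 μM), inhibitor added in ethanol. Ether extraction, TLC (DCM/ethyl acetate 4:1) with carrier steroids, ³H scintillation counting versus no-inhibitor controls. IC50 from five or more concentrations in triplicate, linear regression of inhibition versus log[I].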

The target in test [2] is T1, Steroid 17-alpha-hydroxylase/17,20 lyase. Kind of test: Inhibition of rat microsomal 17-alpha-hydroxylase component of P450-17alpha. The procedure, abridged:
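Microsomal enzyme (final 0.16 mg/mL) preincubated mixture at 37 °C, 15 min reaction in 50 mM sodium phosphate pH 7.4 with NADPH generating system and radiolabelled progesterone (1.5 μM); inhibitor in ethanol. Ether extraction, TLC (DCM/ethyl acetate 7:3) with carrier steroids, ³H counting against uninhibited controls. IC50 from ≥5 concentrations in triplicate by linear regression of inhibition versus log[I].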

The IC50 is the midpoint of a concentration-inhibition curve. As to `Cc1ccc(Cn2ccnc2)cc1`, the IC50 in test [1] came to 8.81 µM; in test [2] it was 50.6 µM.

As for `Ic1ccc(Cn2ccnc2)cc1`, the figures for the IC50 in test [1] and in test [2] were 1.58 µM and 10.1 µM, respectively.

For the compound `Fc1ccc(Cn2ccnc2)cc1`, the values for the IC50 in test [1] and in test [2] were 18.4 µM and 86.6 µM, respectively.

On to `Brc1ccc(Cn2ccnc2)cc1`, for which the IC50 came out at 6.76 µM in test [1] and 53.4 µM in test [2].

As to `N#Cc1ccc(Cn2ccnc2)cc1`, the IC50 in test [1] was 7.67 µM; in test [2] it was 40.3 µM.

In the case of `Clc1ccc(Cn2ccnc2)cc1`, the IC50 in test [1] turned out to be 2.81 µM; in test [2], 31.6 µM.

For the compound `Brc1cc(Br)cc(Cn2ccnc2)c1`, the IC50 in test [1] is 3.16 µM; in test [2], 25.9 µM.

As for `Fc1ccc(Cn2ccnc2)cc1F`, the values for the IC50 in test [1] and in test [2] were 9.6 µM and 70.7 µM, respectively.

For `Fc1cc(F)cc(Cn2ccnc2)c1`, the IC50 is 11.8 µM in test [1] and 83.1 µM in test [2].

Turning to `c1ccc(Cn2ccnc2)cc1` [BENZYLIMIDAZOLE], the IC50 in test [1] is 39.1 µM; in test [2] it was 215 µM.

Regarding `Clc1cc(Cl)cc(Cn2ccnc2)c1`, the IC50 in test [1] amounted to 3.34 µM; in test [2] it was 22.6 µM.

For `O=[N+]([O-])c1ccc(Cn2ccnc2)cc1`, the IC50 in test [1] was 7.17 µM; in test [2], 25.4 µM.

Turning to `Clc1ccc(Cn2ccnc2)cc1Cl`, the IC50 in test [1] stood at 2.07 µM; in test [2], 12.2 µM.

Turning to `CC(=O)N1CCN(c2ccc(OCC3COC(Cn4ccnc4)(c4ccc(Cl)cc4Cl)O3)cc2)CC1` (configuration not stated) [KETOCONAZOLE], the results for the 50% inhibitory concentration (IC50) in test [1] and in test [2] were 1.66 µM and 3.76 µM, respectively.

On to `FC(F)(F)c1cc(Cn2ccnc2)cc(C(F)(F)F)c1`, for which the concentration for half-maximal inhibition (IC50) turned out to be 19.5 µM in test [1] and 245 µM in test [2].

As for `Oc1ccc(Cn2ccnc2)cc1`, the figures for the concentration for half-maximal inhibition (IC50) in test [1] and in test [2] were 8.22 µM and 72.1 µM, respectively.

The record behind these values is ChEMBL document CHEMBL1145348, “Synthesis and biochemical evaluation of a range of potent benzyl imidazole-based compounds as potential inhibitors of the enzyme complex 17alpha-hydroxylase/17,20-lyase (P450(17alpha))” (Bioorg Med Chem Lett, 2006).
